Experimental data as given in ChEMBL document CHEMBL2321845, “Discovery of 4-Aryl-2-benzoyl-imidazoles as tubulin polymerization inhibitor with potent antiproliferative properties” (J Med Chem, 2013).

What was measured:
A-375 = test: Cytotoxicity against human A375 cells assessed as growth inhibition after 48 hrs by SRB assay; assay type: functional, cell-based; details: A-375, 48 h
How it was run: (§1)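 Melanoma cells from ATCC, grown in DMEM with 10% FBS at 37°C under 5% CO2. Seeded at 1000–5000 cells/well according to growth rate and exposed to a range of compound concentrations for 48 h, in three to five replicates. Cells were fixed with 10% TCA, stained with 0.4% SRB and read at 540 nm.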

DU-145 = test: Cytotoxicity against human DU145 cells assessed as growth inhibition after 96 hrs by SRB assay; assay type: functional, cell-based
[1] = Cytotoxicity against human MDA-MB-435/LCC6MDR1 cells assessed as growth inhibition after 48 hrs by SRB assay; assay type: functional, cell-based, MDA-MB-435/LCC6 MDR1
MDA-MB-435 = test: Cytotoxicity against human MDA-MB-435 cells assessed as growth inhibition after 48 hrs by SRB assay; assay type: functional, cell-based; details: MDA-MB-435, 48 h
LNCaP = test: Cytotoxicity against human LNCAP cells assessed as growth inhibition after 96 hrs by SRB assay; assay type: functional, cell-based
How it was run: (§2)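 Plated at 1000–5000 cells/well depending on growth rate and treated with graded compound concentrations for 96 h, three to five replicates. Cell number was measured by SRB: 10% TCA fixation, 0.4% SRB staining, absorbance at 540 nm. IC50 relative to untreated control came from a nonlinear regression fit.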

PC-3 [2] = test: Cytotoxicity against human PC3 cells assessed as growth inhibition after 96 hrs by SRB assay; assay type: functional, cell-based; details: PC-3, 96 h; how it was run: as §2
PPC-1 = test: Cytotoxicity against human PPC1 cells assessed as growth inhibition after 96 hrs by SRB assay; assay type: functional, cell-based; details: PPC-1, 96 h; how it was run: as §2
[3] = Cytotoxicity against human WM164 cells assessed as growth inhibition after 48 hrs by SRB assay; assay type: functional, cell-based; details: WM164, 48 h
How it was run: as §1, with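 “nm. IC50 (50% growth inhibition versus untreated control) was taken from nonlinear regression of % survival against concentration.” for “nm.”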

PC-3 [4] = test: Cell cycle arrest in human PC3 cells assessed as accumulation at G2/M phase after 24 hrs by propidium iodide staining based FACS analysis (reference value: 18%); assay type: functional
[5] = Homo sapiens, MDA-MB-435/LCC6 MDR1, 48 h

Structure (SMILES) | IC50 (A-375) [nM] | IC50 (DU-145; du-145) [nM] | IC50 ([1]; mda-mb-435/lcc6 mdr1) [nM] | IC50 (MDA-MB-435) [nM] | IC50 [1, 5] [nM] | IC50 (LNCaP) [nM] | IC50 (PC-3 [2]) [nM] | IC50 (PPC-1) [nM] | IC50 (DU-145; Homo sapiens, DU-145, 96 h) [nM] | IC50 [3] [nM] | Activity (PC-3 [4]) | Activity (PC-3 [4]; record 2)
COc1cc(Cc2nc(-c3ccccc3)c(C)[nH]2)cc(OC)c1OC | > 50000 |  |  |  |  |  |  |  |  |  |  | 
COc1cc(C(=O)c2c[nH]c(-c3ccc(C)cc3)n2)cc(OC)c1OC |  | 11 | 11 |  |  |  |  |  |  |  |  | 
CCc1[nH]c(Cc2cc(OC)c(OC)c(OC)c2)nc1-c1ccccc1 |  |  |  | > 50000 | > 50000 |  |  |  |  |  |  | 
COc1cc(-c2c[nH]c(C(=O)c3ccc(Br)cc3)n2)cc(OC)c1OC | 136 |  |  | 186 | 161 | 131 | 371 | 106 | 429 | 177 |  | 
COc1cc(C(=O)c2nc(-c3ccc(O)cc3)c[nH]2)cc(OC)c1OC | 487 |  |  | 669 | 455 | 219 | 155 | 122 | 518 | 549 |  | 
COc1cc(Cc2nc(-c3ccccc3)c(-c3ccccc3)[nH]2)cc(OC)c1OC |  |  |  | > 50000 | > 50000 |  |  |  |  |  |  | 
COc1cc(C(=O)c2c[nH]c(-c3ccc(C(C)(C)C)cc3)n2)cc(OC)c1OC |  |  |  | 3690 | 3070 | 423 | 436 | 294 | 1700 |  |  | 
COc1cc(-c2c[nH]c(C(=O)c3ccc(O)cc3)n2)cc(OC)c1OC | > 50000 |  |  | > 50000 | > 50000 |  |  |  |  | > 50000 |  | 
COc1cc(-c2c[nH]c(C(=O)c3ccccc3)n2)cc(OC)c1OC | 1020 |  |  | 4610 | 5770 | 195 | 632 | 408 | 1300 | 1270 |  | 
COc1cc(C(=O)c2c[nH]c(-c3ccc(C(C)C)cc3)n2)cc(OC)c1OC |  |  |  | 312 | 250 | 171 | 136 | 173 | 482 |  |  | 
COc1cc(C(=O)c2nc(-c3cc(OC)c(OC)c(OC)c3)c[nH]2)cc(OC)c1OC | > 50000 |  |  | > 50000 | > 50000 | > 50000 | > 50000 | > 50000 | > 50000 | > 50000 |  | 
COc1cc(C(=O)c2nc(-c3ccc(C)cc3)c[nH]2)cc(OC)c1OC | 13 |  |  | 27 | 21 | 13 |  |  |  | 14 |  | 
COc1cc(Cc2nc(-c3ccccc3)c[nH]2)cc(OC)c1OC | 10200 |  |  |  |  |  |  |  |  |  |  | 
CCCc1[nH]c(Cc2cc(OC)c(OC)c(OC)c2)nc1-c1ccccc1 |  |  |  | 10900 | 15900 |  |  |  |  |  |  | 
COc1cc(C(=O)c2nc(-c3ccccc3)c(C)[nH]2)cc(OC)c1OC | 1300 |  |  | 1630 | 1590 | 938 | 1620 | 860 | 2000 | 1900 |  | 
CCCc1[nH]c(C(=O)c2cc(OC)c(OC)c(OC)c2)nc1-c1ccccc1 | 37000 |  |  | 30500 | 14300 | 3090 | 12400 | 11400 | 16400 | 19600 |  | 
COc1cc(C(=O)c2nc(-c3ccccc3)cn2Cc2ccccc2)cc(OC)c1OC | 104 |  |  | 94 | 156 | 66 | 72 | 77 | 160 | 34 |  | 
CCc1ccc(-c2nc(C(=O)c3cc(OC)c(OC)c(OC)c3)c[nH]2)cc1 | 14 |  |  | 25 | 27 |  | 13 | 15 | 25 |  | Dose-dependent effect | <=70%
CCc1[nH]c(C(=O)c2cc(OC)c(OC)c(OC)c2)nc1-c1ccccc1 | 2150 |  |  | 8800 | 5110 | 2030 | 3650 | 2080 | 5080 | 5510 |  | 
